Screens deposited in PubChem BioAssay by The Scripps Research Institute Molecular Screening Center.
LEDGF integ inh: blocks HIV-1 LEDGF/p75-dependent DNA integration; hit rate 0.64% among 370,000; inhibition, % at 3.7 µM; TR-FRET IN-LEDGF/p75 DNA integration, Eu/Cy5;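 active means inhibition above the screen-wide mean plus 3 SD, cut at about 13% in these data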;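 further: signal is the Cy5 over europium emission ratio at 671 and 618 nm; 0% = plate median of compound wells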
MBD2 inh: blocks human MBD2 binding to methylated DNA. Q9UBB5. TR-FRET, MBD2 binding to methylated oligonucleotide. inhibition, % at 4.4 µM. hit rate 0.31% among 370,000; in the data active means inhibition above about 13%
UHRF1 binding: human UHRF1 methylated DNA binding inhibitors; Q96T88; inhibition, % at 4.4 µM; UHRF1 binding to methylated oligo, TR-FRET; hit rate 0.75% among 370,000; in the data active means inhibition above about 21%;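 further: UHRF1 SRA domain binding a hemimethylated CpG hairpin DNA probe; 0% = median of test compound wells and 100% = reference inhibitor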
TDP2 inh: TDP2 (human) inhibition, absorbance primary screen; hit rate 0.34% among 370,000; AID 720702; inhibition, % at 12.8 µM; recombinant TDP2, T5PNP hydrolysis, p-nitrophenol absorbance 415 nm;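 active means inhibition above the mean of all tested compounds plus 3 SD, set per campaign, cut at about 25% in these data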;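 further: 0% = DMSO with enzyme and 100% = buffer with substrate but no TDP2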
Target sequence (O95551 whole entry, looked up): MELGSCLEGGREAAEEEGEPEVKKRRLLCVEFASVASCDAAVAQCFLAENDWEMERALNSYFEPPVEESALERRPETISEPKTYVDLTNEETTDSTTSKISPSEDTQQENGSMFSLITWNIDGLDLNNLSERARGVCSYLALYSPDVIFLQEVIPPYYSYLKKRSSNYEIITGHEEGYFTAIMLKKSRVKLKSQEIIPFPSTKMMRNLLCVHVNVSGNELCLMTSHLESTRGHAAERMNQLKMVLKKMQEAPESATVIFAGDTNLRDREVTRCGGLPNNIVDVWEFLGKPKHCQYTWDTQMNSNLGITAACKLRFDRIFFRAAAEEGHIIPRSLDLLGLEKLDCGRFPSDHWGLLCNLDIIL
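Test system: Human TDP2 enzyme | Reagent: 5 mM T5PNP | Compound dosing: 12.8 µM single point, 1% DMSO | Incubation: Enzyme reaction with compound for 2 h at 37 °C | Technique: p-Nitrophenol epi absorbance | Read-out: % inhibition relative to enzyme-containing and enzyme-free wells | Benchmarks: High control without enzyme, low control DMSO plus TDP2 | Replicates: Singlicate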
IN multimer up: HIV-1 integrase multimerization activation, counter-screen; AID 1053131; shares compounds with LEDGF integ inh; hit rate 17% among 2,000; activation, % at 7.7 µM; TR-FRET HIV-1 integrase multimerization, biochemical; in the data active means activation above about 8.9%
TR-FRET interf: TR-FRET optical interference, LEDGF/p75 integration counter-screen. TR-FRET optical interference counterscreen, HIV-1 IN multimerization. inhibition, % at 7.7 µM. 2,000 tested, under 10 active. shares compounds with LEDGF integ inh. AID 1053135;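 active means inhibition above the mean over all tested compounds plus 3 SD, which no compound reached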;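 further: 0% = integrase with antibodies and DMSO and 100% = antibodies without integrase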
IN-LEDGF confirm: confirmation of HIV-1 LEDGF/p75-dependent integration inhibitors; shares compounds with LEDGF integ inh; TR-FRET LEDGF/p75-dependent HIV-1 integration, biochemical; AID 1053136; hit rate 36% among 2,000; inhibition, % at 3.7 µM; in the data active means inhibition above about 14%
Active calls of the source: *; · = not tested or not shown. A selection: hits, their analogues and other compounds. The true share with any hit is near 1.6%.

SMILES | LEDGF integ inh | MBD2 inh | UHRF1 binding | TDP2 inh | IN multimer up | TR-FRET interf | IN-LEDGF confirm
COC(=O)[C@]12C[C@H](CC(=O)N3CCCC3)C(=O)N(CCC3=CCCCC3)C1=C[C@H](C1CCCC1)O[C@@H]2C | -1 | 8 | 5 | -5 | · | · | ·
Nc1cc2cccnc2cc1Cl | 18* | -3 | 7 | 9 | 5 | -16 | 27*
Cc1cc(CN2CCN(c3ncc(Cc4ccccc4)cn3)CC2)cc(C)c1O | 1 | 1 | -1 | 3 | · | · | ·
COc1ccccc1NC(=S)N1CCC(c2nc3cc(C)c(C)cc3[nH]2)CC1 | -6 | 4 | 4 | -10 | · | · | ·
CCOc1ccc(NS(=O)(=O)c2ccc(N)cc2)cc1 | -4 | -2 | 0 | -8 | · | · | ·
COC(=O)[C@]12C[C@H](CC(=O)NCc3ccc(OC)c(OC)c3)C(=O)N(Cc3ccco3)C1=C[C@H](C(C)(C)C)O[C@@H]2C | -1 | 3 | -2 | 1 | · | · | ·
CCOC(=O)c1ccc(Nc2cnc3ccccc3n2)cc1 | 5 | 4 | 3 | -15 | · | · | ·
O=C(NCCOc1ccccc1)C(=O)c1c[nH]c2ccccc12 | 30* | -1 | 0 | -9 | 3 | -12 | -5
COc1ccc(CNS(=O)(=O)NCc2ccc(OC)c(OC)c2)cc1OC | 2 | 1 | -1 | -3 | · | · | ·
CCOc1cccc(OCCn2cnc3ccccc3c2=O)c1 | -1 | 2 | -3 | 8 | · | · | ·
COc1ccc(C(=O)CSc2nnc(-c3ccco3)n2C)cc1 | 1 | -8 | 4 | -7 | · | · | ·
Cc1nnc(OCc2nc3ccccc3n2C)c2ccccc12 | -1 | 6 | 3 | 8 | · | · | ·
Cc1cc(NCCc2c[nH]c3ccccc23)ccc1Nc1cccnc1 | 4 | -3 | 1 | -1 | · | · | ·
C=CCON1C(=O)C(=O)N(OCC=C)[C@H]2CCCC[C@H]21 | 81* | 2 | 2 | -7 | 5 | -26 | 0
Cc1cc2c(c(=O)o1)C(c1ccc([N+](=O)[O-])o1)C(C#N)=C(N)O2 (stereo not drawn) | 15* | -4 | 11 | 6 | 4 | -21 | 9
N#Cc1c(SCC(=O)Nc2cccc(F)c2)sc2c(O)cc(=O)[nH]c12 | 17* | 9 | 30* | -3 | 7 | -38 | 5
CN1CCN(C(=O)/C(=C\c2cccs2)NC(=O)c2ccccc2)CC1 | 3 | -3 | -2 | 21 | · | · | ·
COc1cccc(C(=O)Nc2ccc(C(=O)NCC3COc4ccccc4O3)cc2)c1 (stereo not drawn) | -2 | 1 | 1 | 0 | · | · | ·
CS(=O)(=O)Oc1ccc(Br)c2cccnc12 | 6 | 2 | -2 | -6 | · | · | ·
Fc1ccccc1N1CCN(C2CCCN(Cc3ccccc3C(F)(F)F)C2)CC1 (stereo not drawn) | 16* | -3 | 0 | -23 | 0 | 0 | 2
O=C(CCn1nnc2ccccc21)N1CCN(c2ccc(F)cc2)CC1 | -2 | -3 | 0 | 5 | · | · | ·
O=CNc1cc(-c2ccoc2)cn2c(-c3ccc(F)cc3)cnc12 | 14* | 1 | -2 | 3 | 0 | -2 | 12
C=C(C)Cn1c(SCC(=O)N/N=C(\C)c2ccc(Br)cc2)nnc1-c1ccc(Br)cc1 | 2 | 2 | 3 | -7 | · | · | ·
Cc1ncc([N+](=O)[O-])n1CC(=O)Nc1cc(Cl)ccc1Cl | 52* | 0 | 2 | 0 | -1 | 3 | -2
CCCn1c(NC(=O)c2ccc(C)cc2)nc2ccccc21 | 19* | 5 | 1 | 2 | -2 | 10 | 22*
Nc1[nH]c(C(=O)c2ccccc2)c(-c2cccc3ccccc23)c1C(=O)NCc1ccc(Cl)cc1Cl | 1 | -6 | -2 | -2 | · | · | ·
CCN(CC)c1ccc(N=Cc2ccc([N+](=O)[O-])o2)cc1 | 41* | 10 | 25* | -2 | 7 | -36 | 18*
O=C(C(=O)N1CCN(S(=O)(=O)c2ccc(OC(F)(F)F)cc2)CC1)c1cccc(C(F)(F)F)c1 | -4 | -1 | 0 | 7 | · | · | ·
C=CCn1c(Cc2cccs2)nnc1SCC(=O)Nc1ccc(OCc2ccccc2)cc1 | 2 | 1 | -2 | 1 | · | · | ·
